Measurements as given in ChEMBL document CHEMBL2069305, “Discovery and optimization of a series of liver X receptor antagonists” (Bioorg Med Chem Lett, 2012).
Blank lines part the entries; values can stand above or below the molecule they belong to.

How the values were obtained:
[1] = Metabolic stability in rat liver microsomes assessed as compound remaining at 1 uM after 30 mins; type: ADME, Microsome; details: read-out: Stability
[2] = biological target: T1, Oxysterols receptor LXR-beta (Homo sapiens, UniProt P55055); test: Displacement of [3H]N-(4-(1,1,1,3,3,3-hexafluoro-2-hydroxypropan-2-yl)phenyl)-N-methylbenzenesulfonamide from GST-tagged LXRbeta ligand binding domain after 1 hr by scintillation proximity assay
T1 sequence (P55055 whole entry): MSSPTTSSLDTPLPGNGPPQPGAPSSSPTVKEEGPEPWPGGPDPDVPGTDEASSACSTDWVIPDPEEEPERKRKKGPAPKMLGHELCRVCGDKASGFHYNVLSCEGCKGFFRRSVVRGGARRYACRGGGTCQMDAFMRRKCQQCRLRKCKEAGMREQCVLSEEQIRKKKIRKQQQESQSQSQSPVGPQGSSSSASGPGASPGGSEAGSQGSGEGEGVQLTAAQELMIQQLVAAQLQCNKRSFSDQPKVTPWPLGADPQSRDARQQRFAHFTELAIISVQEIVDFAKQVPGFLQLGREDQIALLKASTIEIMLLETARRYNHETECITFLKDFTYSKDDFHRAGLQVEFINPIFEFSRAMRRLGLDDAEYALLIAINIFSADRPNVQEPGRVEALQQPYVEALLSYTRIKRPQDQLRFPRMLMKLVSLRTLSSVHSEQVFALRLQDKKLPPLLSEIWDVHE

[3] = Oral bioavailability in Sprague-Dawley rat at 5 mg/kg; type: ADME, organism-based; details: in vivo
Outline: (§1)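 Male Sprague–Dawley rats given a single oral dose of 5 mg/kg; three animals per study.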

[4] = Clearance in Sprague-Dawley rat at 0.5 mg/kg, iv; type: ADME, organism-based; set-up: dose 0.5 mg/kg, route intravenous; details: in vivo
Outline: (§2)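 Single intravenous dose of 0.5 mg/kg in rats; three animals per study.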

[5] = Mean residence time in Sprague-Dawley rat at 0.5 mg/kg, iv; type: ADME, organism-based; set-up: dose 0.5 mg/kg, route intravenous; details: in vivo; outline: as §2
[6] = AUC in Sprague-Dawley rat at 5 mg/kg, po; type: ADME, organism-based; set-up: dose 5 mg/kg, route oral; details: plasma; outline: as §1
[7] = Volume of distribution at steady state in Sprague-Dawley rat at 0.5 mg/kg, iv; type: ADME, organism-based; set-up: dose 0.5 mg/kg, route intravenous; details: in vivo, read-out: Vdss; outline: as §2
HEK293 = test: Cytotoxicity against human HEK293 cells; type: cell-based
[8] = AUC in Sprague-Dawley rat at 0.5 mg/kg, iv; type: ADME, organism-based; set-up: dose 0.5 mg/kg, route intravenous; details: plasma; outline: as §2
Liver microsomes [9] = test: Drug metabolism in rat liver microsomes assessed as isobutyl-hydroxylation; type: ADME, Microsome
Liver microsomes [10] = test: Drug metabolism in rat liver microsomes assessed as oxidative cleavage of isobutyl group; type: ADME, Microsome
[11] = biological target: T1, Oxysterols receptor LXR-beta; test: Antagonist activity at LXRbeta ligand binding domain expressed in HEK293 cells coexpressing GAL4 assessed as decrease in […]N-(4-(1,1,1,3,3,3-hexafluoro-2-hydroxypropan-2-yl)phenyl)-N-methylbenzenesulfonamide-induced activity after 20 hrs by luciferase reporter gene assay; type: cell-based

remaining at 0.5 h, 1 µM [1]: 36%
Compound: CC(C)(C)CN(c1ccc(C(O)(C#Cc2ccc(S(C)(=O)=O)cc2)C(F)(F)F)cc1)S(=O)(=O)c1ccccc1 (stereo unspecified)

IC50 [2]: > 10 µM
Compound: CN(c1ccc(C(O)(c2ncc[nH]2)C(F)(F)F)cc1)S(=O)(=O)c1ccccc1 (stereo unspecified)

bioavailability [3]: 31%
clearance [4]: 18.3 mL/min/kg
MRT [5]: 2.2 h
remaining at 0.5 h, 1 µM [1]: > 95%
AUC [6]: 1380 ng·h/mL
Vd [7]: 2.3 L/kg
Compound: CS(=O)(=O)c1ccc(C#CC(O)(c2ccc(N(CC3CC3)S(=O)(=O)c3ccccc3)cc2)C(F)(F)F)cc1 (stereo unspecified)

remaining at 0.5 h, 1 µM [1]: 42%
Compound: CS(=O)(=O)c1ccc(C#CC(O)(c2ccc(N(CCC(F)(F)F)S(=O)(=O)c3ccccc3)cc2)C(F)(F)F)cc1 (stereo unspecified)

IC50 [2]: > 10 µM
Compound: CN(c1ccc(C(O)C(F)(F)F)cc1)S(=O)(=O)c1ccccc1 (stereo unspecified)

IC50 [2]: > 30 µM
Compound: CC(C)CC#CC(O)(c1ccc(N(C)S(=O)(=O)c2ccccc2)cc1)C(F)(F)F (stereo unspecified)

remaining at 0.5 h, 1 µM [1]: < 5%
Compound: CS(=O)(=O)c1ccc(C#CC(O)(c2ccc(N(CC3CCCC3)S(=O)(=O)c3ccccc3)cc2)C(F)(F)F)cc1 (stereo unspecified)

IC50 [2]: > 10 µM
Compound: CN(c1ccc(C(C)(O)C(F)(F)F)cc1)S(=O)(=O)c1ccccc1 (stereo unspecified)

Compound: CC(C)CN(c1ccc(C(O)(C#Cc2ccc(S(C)(=O)=O)cc2)C(F)(F)F)cc1)S(=O)(=O)c1cccc(C#N)c1 (stereo unspecified)
Activity (HEK293): Non-toxic

IC50 [2]: > 10 µM
Compound: CN(c1ccc(C(O)(c2nnn[nH]2)C(F)(F)F)cc1)S(=O)(=O)c1ccccc1 (stereo unspecified)

remaining at 0.5 h, 1 µM [1]: 85%
Compound: CS(=O)(=O)c1ccc(C#CC(O)(c2ccc(N(CC(F)(F)F)S(=O)(=O)c3ccccc3)cc2)C(F)(F)F)cc1 (stereo unspecified)

IC50 [2]: > 10 µM
Compound: CN(c1ccc(C(O)(Cc2ccccc2)C(F)(F)F)cc1)S(=O)(=O)c1ccccc1 (stereo unspecified)

AUC [8]: 102 ng·h/mL
bioavailability [3]: 9%
Drug metabolism (Liver microsomes [9]): Active
Drug metabolism (Liver microsomes [10]): Active
clearance [4]: 80 mL/min/kg
MRT [5]: 1.3 h
remaining at 0.5 h, 1 µM [1]: < 5%
AUC [6]: 86 ng·h/mL
Vd [7]: 4.4 L/kg
Compound: CC(C)CN(c1ccc(C(O)(C#Cc2ccc(S(C)(=O)=O)cc2)C(F)(F)F)cc1)S(=O)(=O)c1ccccc1 (stereo unspecified)
Activity (HEK293): Non-toxic

IC50 [11]: > 10 µM
IC50 [2]: > 10 µM
Compound: CC(C)CN(c1ccc(C(O)(C#Cc2ccc(S(=O)(=O)c3ccccc3)cc2)C(F)(F)F)cc1)S(=O)(=O)c1cccc(C#N)c1 (stereo unspecified)

remaining at 0.5 h, 1 µM [1]: < 5%
Compound: CS(=O)(=O)c1ccc(C#CC(O)(c2ccc(N(CC3CCC3)S(=O)(=O)c3ccccc3)cc2)C(F)(F)F)cc1 (stereo unspecified)

IC50 [2]: > 10 µM
Compound: CN(c1ccc(C(O)(c2nnc[nH]2)C(F)(F)F)cc1)S(=O)(=O)c1ccccc1 (stereo unspecified)
